These results are taken from ChEMBL document CHEMBL1124947, “Cationic antiprotozoal drugs. Trypanocidal activity of 2-(4'-formylphenyl)imidazo[1,2-a]pyridinium guanylhydrazones and related derivatives of quaternary heteroaromatic compounds” (J Med Chem, 1990).

Assay type in all cases: functional
The test system of experiment [1] is Mus musculus. Description: Trypanocidal Activity at I.C.E. value 0.65 when administered subcutaneously. The procedure, abridged:
(§1)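 Mice, in groups of five per dose, were given a standard inoculum of blood-stage T. rhodesiense that is lethal to all untreated controls, then dosed subcutaneously. Usually 11 dose levels were used (2^n × 0.42 mg/kg).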

Experiment [2] has as its system Mus musculus. As to the kind of experiment: Trypanocidal Activity at I.C.E. value 0.47 when administered subcutaneously. The procedure, abridged: (§2)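 Blood-stage T. rhodesiense infection came from a standard inoculum lethal to all untreated mice. Drug was given by subcutaneous injection to groups of five mice. Survival beyond 30 days counted as cure. […] Sub-curative doses scored 0, and data were normalized at each dose.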

Experiment [3] deals with Trypanosoma brucei rhodesiense. Description: In Vitro measurement of inhibition of leucine uptake in cell culture of Trypanosoma rhodesiense. As to conditions: read-out: ID50 (the source's name). A digest of the protocol:
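Trypanosomes harvested from infected rats, cultured 3 h with several concentrations of drug, usually 0.1–100 µg/mL. Radiolabeled L-leucine uptake measured. ID50 is the concentration in µg/mL giving 50% inhibition of incorporation.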

For experiment [4], the system named is Trypanosoma brucei rhodesiense. As to the kind of experiment: In Vitro measurement of inhibition of thymidine uptake in cell culture of Trypanosoma rhodesiense. As to conditions: read-out: ID50 (the source's name). A digest of the protocol:
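Parasites harvested from infected rats and incubated 3 h across a drug concentration series, usually 0.1–100 µg/mL. Incorporation of radiolabeled thymidine measured. ID50 is the concentration (µg/mL) producing 50% inhibition.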

Experiment [5] deals with Mus musculus. As to the kind of experiment: Trypanocidal Activity at I.C.E. value 0.16 when administered subcutaneously.
In experiment [6] the test system is Mus musculus. As to the kind of experiment: Trypanocidal Activity at I.C.E. value 0.36 when administered subcutaneously.
In experiment [7] the test system is Mus musculus. Description: Trypanocidal Activity at I.C.E. value 0.57 when administered subcutaneously. The procedure, abridged: as §1
The subject of experiment [8] is Mus musculus. As to the kind of experiment: Trypanocidal Activity at I.C.E. value 0.57 when administered perorally.
The test system of experiment [9] is Mus musculus. As to the kind of experiment: Trypanocidal Activity at I.C.E. value 0.44 when administered subcutaneously. A digest of the protocol: as §2
The test system of experiment [10] is Mus musculus. As to the kind of experiment: Trypanocidal Activity at I.C.E. value 0.32 when administered subcutaneously. A digest of the protocol: as §2
The test system of experiment [11] is Mus musculus. Description: Trypanocidal Activity at I.C.E. value 0.67 when administered subcutaneously. A digest of the protocol: as §1
Experiment [12] has as its system Mus musculus. Description: Trypanocidal Activity at I.C.E. value 0.34 when administered subcutaneously. The procedure, abridged: as §2
Experiment [13] deals with Mus musculus. As to the kind of experiment: Trypanocidal Activity at I.C.E. value 0.17 when administered subcutaneously.
The test system of experiment [14] is Mus musculus. Description: Trypanocidal Activity at I.C.E. value 0.52 when administered subcutaneously. The procedure, abridged:
as §2

Experiment [15] relates to Mus musculus. Description: Trypanocidal Activity at I.C.E. value 0.71 when administered subcutaneously. A digest of the protocol: as §1

SMILES strings stand for the structures.

As for `Br.C=CCNC(=N)N/N=C/c1ccc(-c2cn3ccccc3[n+]2C)cc1.[Br-]`, in the experiment on Mus musculus [1], the CD50 is 0.2 mg/kg.

For `Br.CC/N=C(\NCC)N/N=C/c1ccc(/C=C/c2cn3c(C)cccc3[n+]2C)cc1.[Br-]`, the CD50 with Mus musculus [1] was 0.4 mg/kg.

`Br.Cc1ccc2n(c1)cc(-c1ccc(/C=N/NC(=N)N3CCOCC3)cc1)[n+]2C.[Br-]`: in the experiment with Mus musculus [2], the CD50 came out at 0.8 mg/kg.

As to `C[n+]1cscc1COc1ccc(/C=N/NC(=N)N2CCCC2)cc1.Cc1ccc(S(=O)(=O)O)cc1.Cc1ccc(S(=O)(=O)[O-])cc1`, the IC50 in experiment [3] worked out at 0.7 µg/mL; in [4] it was 2.2 µg/mL. The molecule further gave a CD50 with Mus musculus [5] of 13 mg/kg.

In the case of `Br.CC/N=C(\NCC)N/N=C/c1ccc(OCc2cn3cc(C)ccc3[n+]2C)cc1.[Br-]`, in the experiment with Mus musculus [6], the CD50 is 1.6 mg/kg.

`Br.Cc1ccc2n(c1)cc(/C=C/c1ccc(/C=N/NC(=N)N)cc1)[n+]2C.[Br-]` displayed a CD50 with Mus musculus [1] of 0.8 mg/kg.

`Br.CCNC(=N)N/N=C/c1ccc(-c2cn3ccc(C)cc3[n+]2C)cc1.[Br-]`: the CD50 with Mus musculus [7] stood at 0.1 mg/kg; in the experiment on Mus musculus [8], 13 mg/kg.

As to `Br.Cn1cc[n+](C)c1/C=C/c1ccc(/C=N/NC(=N)NO)cc1.[Br-]`, the CD50 with Mus musculus [2] was 0.8 mg/kg.

Take `Cc1ccc2n(c1)cc(-c1ccc(/C=N/Nc3nc(N)nc(N)n3)cc1)[n+]2C.[I-]`: the IC50 in experiment [3] was over 10 µg/mL; in [4] it was 0.3 µg/mL.

In the experiment with Mus musculus [9], `Br.C[n+]1c(-c2ccc(/C=N/NC(=N)N3CCCCC3)cc2)cn2ccccc21.[Br-]` showed a CD50 of 0.8 mg/kg.

For `Cc1ccc(S(=O)(=O)[O-])cc1.Cn1cc[n+](C)c1/C=C/c1ccc(/C=N/NC(=O)c2ccc(N)cc2)cc1`, the CD50 in the experiment with Mus musculus [10] was found to be 26 mg/kg.

In the case of `Br.CSC(=N)N/N=C/c1ccc(OCc2cn3ccccc3[n+]2C)cc1.[Br-]`, the results for the IC50 in experiment [3] and in experiment [4] were 3.3 µg/mL and 4.6 µg/mL, respectively. In the experiment on Mus musculus [9], this molecule returned a CD50 of 26 mg/kg.

Regarding `Br.CCNC(=N)N/N=C/c1ccc(OCc2cn3cc(C)ccc3[n+]2C)cc1.[Br-]`, in the experiment with Mus musculus [11], the CD50 was found to be 0.4 mg/kg.

Take `C[n+]1c(COc2ccc(/C=N/NC(=N)N)cc2)cn2cc(C(F)(F)F)ccc21.Cc1ccc(S(=O)(=O)O)cc1.Cc1ccc(S(=O)(=O)[O-])cc1`: in the experiment with Mus musculus [11], the CD50 is 6.6 mg/kg.

`C[n+]1c(-c2ccc(C(N)=S)cc2)cn2ccccc21.Cc1ccc(S(=O)(=O)[O-])cc1`: in the experiment with Mus musculus [12], the CD50 worked out at 53 mg/kg.

For `Br.C[n+]1c(-c2ccc(/C=N/NC3=NCCCN3)cc2)cn2ccsc21.[Br-]`, the CD50 with Mus musculus [2] is 0.2 mg/kg.

`Br.C[n+]1c(COc2ccc(/C=N/NC(=N)NO)cc2)cn2ccccc21.[Br-]`: the CD50 with Mus musculus [7] is 0.4 mg/kg.

Regarding `Br.C[n+]1c(-c2ccc(/C=N/NC3=NCCN3)cc2)cn2ccsc21.[Br-]`, the results for the IC50 in experiment [3] and in experiment [4] were 0.8 µg/mL and 0.6 µg/mL, respectively. The CD50 with Mus musculus [9] came to 0.8 mg/kg.

Take `Br.CCS(=O)(=O)c1ccc2n(c1)cc(-c1ccc(/C=N/NC(=N)N)cc1)[n+]2C.[Br-]`: the CD50 with Mus musculus [11] is 0.8 mg/kg.

As for `Br.C[n+]1c(-c2ccc(/C=N/NC3=NCCN3)cc2)c(Br)n2ccccc21.[Br-]`, the IC50 in experiment [3] and in experiment [4] was 0.7 µg/mL each time. This molecule also returned a CD50 in the experiment with Mus musculus [13] of 3.3 mg/kg.

As for `Br.Cc1ccn2cc(COc3ccc(/C=N/NC(=N)N)cc3)[n+](C)c2c1.[Br-]`, the results for the CD50 with Mus musculus [14] and in the experiment on Mus musculus [8] were 0.2 mg/kg and 6.6 mg/kg, respectively.

Turning to `Br.Cc1ccn2cc(-c3ccc(/C=N/NC4=NCCCN4)cc3)[n+](C)c2c1.[Br-]`, the IC50 in experiment [3] is 1.1 µg/mL; in experiment [4], 0.7 µg/mL. Besides, the figures for the CD50 in the experiment with Mus musculus [8] and in the experiment with Mus musculus [11] were 6.6 mg/kg and 0.1 mg/kg, respectively.

For `Br.Cc1ccn2cc(COc3ccc(/C=N/NC(=N)N4CCCC4)cc3)[n+](C)c2c1.[Br-]`, in the experiment on Mus musculus [10], the CD50 came to 0.4 mg/kg.

`CCSc1ccc2n(c1)cc(-c1ccc(/C=N/Nc3nc(N)nc(N)n3)cc1)[n+]2C.Cc1ccc(S(=O)(=O)[O-])cc1`: in the experiment with Mus musculus [15], the CD50 came to 1.6 mg/kg. In addition, the IC50 in [3] was over 10 µg/mL; in experiment [4], 0.6 µg/mL.

Turning to `Br.C[n+]1c(-c2ccc(/C=N/NC3=NCCN3)cc2)cn2c1CCCC2.[Br-]`, in the experiment on Mus musculus [9], the CD50 is 0.4 mg/kg.

Take `Br.Cn1cc[n+](C)c1COc1ccc(/C=N/NC(=N)N)cc1.[Br-]`: the CD50 with Mus musculus [5] is 6.6 mg/kg.
